According to ChEMBL document CHEMBL4334543, “Scaffold Hopping-Driven Optimization of 4-(Quinazolin-4-yl)-3,4-dihydroquinoxalin-2(1H)-ones as Novel Tubulin Inhibitors” (ACS Med Chem Lett, 2020):
Values after ≈ are worked out from the molar mass of the structure shown. Active and inactive are the calls of the source. No cut-off for these calls is given here.

Tests used:
A549 = experiment: Antiproliferative activity against human A549 cells assessed as reduction in cell viability incubated for 72 hrs by SRB assay; assay type: functional; details: A549, 72 h
Outline: (§1)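 Sulforhodamine B assay across a human tumor cell line panel, with CA-4 run in parallel as positive control. GI50 is the concentration giving 50% growth inhibition, read from dose–response curves. Values are mean ± SD of at least three independent experiments.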

[1] = Antiproliferative activity against human KBVIN cells assessed as reduction in cell viability incubated for 72 hrs by SRB assay; assay type: functional; outline: as §1
MCF7 = experiment: Antiproliferative activity against human MCF7 cells assessed as reduction in cell viability incubated for 72 hrs by SRB assay; assay type: functional; details: MCF7, 72 h; outline: as §1
MDA-MB-231 [2] = experiment: Antiproliferative activity against human MDA-MB-231 cells assessed as reduction in cell viability incubated for 72 hrs by SRB assay; assay type: functional; details: MDA-MB-231, 72 h; outline: as §1
MDA-MB-231 [3] = experiment: Cell cycle arrest in human MDA-MB-231 cells assessed as increase in accumulation of G2/M phase at 3 times of antiproliferative IC50 incubated for 24 hrs by propidium iodide based flow cytometry; assay type: functional
Outline: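 Cells were fixed in EtOH, stained with propidium iodide in the presence of RNase, and analysed by flow cytometry. Cell count was plotted against linear PI fluorescence.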

KB = experiment: Antiproliferative activity against human KB cells assessed as reduction in cell viability incubated for 72 hrs by SRB assay; assay type: functional; outline: as §1
[4] = Lipophilicity, logP of compound incubated for 24 hrs with stirrer and measured after overnight by HPLC-UV analysis; assay type: physicochemical
MDA-MB-231 [5] = experiment: Inhibition of tubulin polymerization in human MDA-MB-231 cells at 3 times of antiproliferative IC50 incubated for 24 hrs by DAPI staining based confocal fluorescence microscopy; assay type: functional, cell-based
Outline: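 Cells were fixed in 4% PFA/PBS, immunostained for α-tubulin and counterstained with DAPI. Microtubule networks were imaged by confocal fluorescence microscopy as projections of 15–20 confocal images.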

[6] = Potency index, ratio of GI50 of paclitaxel to GI50 of compound for antiproliferative activity against human KBVIN cells assessed as reduction in cell viability incubated for 72 hrs by SRB assay; assay type: functional
[7] = Solubility of compound at pH 7.4 incubated for 4 hrs by HPLC-UV analysis; assay type: physicochemical; details: buffer

SMILES | GI50 (A549) [nM] | GI50 [1] [nM] | GI50 (MCF7) [nM] | GI50 (MDA-MB-231 [2]) [nM] | Activity (MDA-MB-231 [3]) | GI50 (KB) [nM] | logP at 24 h [4] | inhibition (MDA-MB-231 [5]) | RatioGI50 [6] | solubility at 4 h [7] [µg/mL]
COc1ccc2c(c1)NC(=O)CCN2c1nc(C)nc2ccccc12 | 838 | 696 | 933 | 95 | Active | 725 | – | – | – | –
COc1ccc2c(c1)NC(=O)CN2c1cc(C)nc2ccccc12 | 5.4 | 4.8 | – | 8 | Active | 4.6 | 2.96 | Active | 340 | 10.9 (≈ 34.1 µM)
COc1ccc2c(c1)NC(=O)CN2c1nc(Cl)nc2cccnc12 | 5.3 | 5.7 | 8.4 | 7.7 | Active | 5.6 | – | – | 340 | –
COc1ccc2c(c1)NC(=O)CN2c1nc(Cl)nc2cc(OC)c(OC)cc12 | 50 | 65 | 82 | 76 | Active | 45 | – | – | – | –
COc1ccc2c(c1)NC(=O)CCCN2c1nc(C)nc2ccccc12 | 5900 | 5560 | 10500 | 9700 | – | 5700 | – | – | – | –
COc1ccc(/C=C\c2cc(OC)c(OC)c(OC)c2)cc1O [COMBRETASTATIN A4] | 5.5 | 3.8 | 84 | 8.2 | Active | 3.6 | – | Active | – | –
CNc1nc(N2CC(=O)Nc3cc(OC)ccc32)c2cc(OC)c(OC)cc2n1 | 54 | 506 | 84 | 74 | Active | 51 | – | – | – | –
COc1ccc2c(c1)NC(=O)CN2c1nc(NCCCO)nc2cc(OC)c(OC)cc12 | 997 | > 10000 | 950 | 820 | – | 516 | – | – | – | –
COc1ccc2c(c1)NC(=O)CCCCN2c1nc(C)nc2ccccc12 | > 10000 | > 10000 | > 10000 | > 10000 | – | > 10000 | – | – | – | –
COc1ccc2c(c1)NC(=O)CN2c1nccc2c1NC=CN2 | > 40000 | > 40000 | > 40000 | > 40000 | – | > 40000 | – | – | – | –
CC(=O)O[C@H]1C(=O)[C@@]2(C)[C@H]([C@H](OC(=O)c3ccccc3)[C@]3(O)C[C@H](OC(=O)[C@H](O)[C@@H](NC(=O)c4ccccc4)c4ccccc4)C(C)=C1C3(C)C)[C@]1(OC(C)=O)CO[C@@H]1C[C@@H]2O [PACLITAXEL] | 2.4 | 1960 | 8.3 | 5.2 | – | 4.1 | – | – | – | –
COc1ccc2c(c1)NC(=O)CN2c1nccc2nccnc12 | 617 | 638 | 908 | 915 | – | 777 | – | – | – | –
COc1ccc2c(c1)NC(=O)CN2c1nc(OC)nc2cc(OC)c(OC)cc12 | 544 | 919 | 968 | 760 | Active | 506 | – | – | – | –
COc1ccc2c(c1)C(=O)NCCN2c1nc(C)nc2ccccc12 | > 2000 | > 2000 | > 2000 | > 2000 | – | > 2000 | – | – | – | –
COc1ccc2c(c1)NC(=O)CN2c1ncnc2ccc(Br)cc12 | 5.5 | 5 | 9.4 | 9.6 | Active | 5 | – | – | 340 | –
COc1ccc2c(c1)NC(=O)CN2c1ncnc2ncccc12 | 566 | 650 | 1200 | 2290 | Active | 480 | – | – | – | –
